In brackets after ≈: the same amount, converted by molar mass. Blank lines part the entries; values can stand above or below the compound they belong to. Activity calls are given as the source filed them. The rule behind the calls is not given here.
Tests used:
[1] = Fraction unbound in rat plasma; format: ADME, cell-free
Cytochrome P450 2D6 = Cytochrome P450 2D6 (Homo sapiens, UniProt P10635); experiment: Inhibition of CYP2D6 (unknown origin); format: ADME
[2] = Aqueous solubility of the compound at pH 7.4; format: physicochemical; details: aqueous medium
[3] = Volume of distribution at steady state in rat at 1 mg/kg, iv; format: ADME, organism-based; set-up: dose 1 mg/kg, route intravenous; details: in vivo, read-out: Vdss
Rattus norvegicus [4] = experiment: Antiinflammatory activity in Sprague-Dawley rat assessed as inhibition of LPS-induced bronchoalveolar lavage neutrophils at 0.01 mg/ml, inhalation administered as nebulized suspension; format: functional
Procedure, shortened: (§1)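 Rats were given the compound as an aqueous nebulized aerosol by nose-only inhalation 30 min before LPS challenge. Dose is expressed as mg/mL nebulizer concentration. Lung neutrophilia was the readout, and terminal lung concentration (nM) was measured. Groups held 8−10 animals per treatment.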

[5] = Intrinsic clearance in human liver microsomes; format: ADME; details: read-out: CLH
Rattus norvegicus [6] = experiment: Antiinflammatory activity in Sprague-Dawley rat assessed as inhibition of LPS-induced bronchoalveolar lavage neutrophils measured as LPS duration at 0.1 mg/ml, inhalation administered as nebulized suspension; format: functional, organism-based
Procedure, shortened: (§2)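 Duration protocol: rats received a nose-only inhalation of nebulized aqueous compound solution 12 h before LPS challenge. Dose is expressed as mg/mL nebulizer concentration. Readout was LPS-induced pulmonary neutrophilia, with terminal lung concentration (nM) measured. Groups held 8−10 animals per treatment.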

Rattus norvegicus [7] = experiment: Antiinflammatory activity in Sprague-Dawley rat assessed as inhibition of LPS-induced bronchoalveolar lavage neutrophils measured as LPS duration at 0.01 mg/ml, inhalation administered as nebulized suspension; format: functional, organism-based; details: 0.1 mg/ml, in the assay text read “0.1 mg/ml” for “0.01 mg/ml”; procedure, shortened: as §2
[8] = molecular target: Voltage-gated inwardly rectifying potassium channel KCNH2 (Homo sapiens, UniProt Q12809); experiment: Inhibition of human ERG
[9] = Intrinsic clearance in rat hepatocytes measured per 10^6 cells; format: ADME, cell-based, Hepatocyte; details: read-out: CLH
Rattus norvegicus [10] = experiment: Apparent volume of distribution in rat at 1 mg/kg, iv; format: ADME, organism-based; set-up: dose 1 mg/kg, route intravenous; details: in vivo
Procedure, shortened: (§3)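 Rat pharmacokinetics were run at 1 mg/kg, given iv or by intratracheal instillation, with 2−3 animals per study.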

Cytochrome P450 3A4 = Cytochrome P450 3A4 (Homo sapiens, UniProt P08684); experiment: Inhibition of CYP3A4 (unknown origin); format: ADME
Cytochrome P450 2C9 = Cytochrome P450 2C9 (Homo sapiens, UniProt P11712); experiment: Inhibition of CYP2C9 (unknown origin); format: ADME
Cytochrome P450 2C19 = Cytochrome P450 2C19 (Homo sapiens, UniProt P33261); experiment: Inhibition of CYP2C19 (unknown origin); format: ADME
[11] = Fraction unbound in human plasma; format: ADME, cell-free
Rattus norvegicus [12] = experiment: Antiinflammatory activity in Sprague-Dawley rat assessed as inhibition of LPS-induced bronchoalveolar lavage neutrophils at 0.1 mg/ml, inhalation administered as nebulized suspension; format: functional, organism-based; procedure, shortened: as §1
[13] = Half life in rat at 1 mg/kg, iv; format: ADME, organism-based; set-up: dose 1 mg/kg, route intravenous; details: in vivo; procedure, shortened: as §3
CYP (isoform not stated) = experiment: Time dependent inhibition of CYP (unknown origin) at 50 uM; format: ADME; details: human; read-out: TDI
[14] = Clearance in rat at 1 mg/kg, iv; format: ADME, organism-based; set-up: dose 1 mg/kg, route intravenous; details: in vivo; procedure, shortened: as §3
[15] = Lipophilicity, log D of the compound; format: physicochemical; details: octanol/water
PBMC = experiment: Antiinflammatory activity in human PBMC assessed as inhibition of LPS-induced TNFalpha production after 20 hrs by fluorescence linked immunosorbant assay; format: functional, cell-based
Rattus norvegicus [16] = experiment: Antiinflammatory activity in Sprague-Dawley rat assessed as inhibition of LPS-induced bronchoalveolar lavage neutrophils measured as terminal lung concentration at 0.1 mg/ml, inhalation administered as nebulized suspension; format: functional; procedure, shortened: as §1
[17] = molecular target: 3',5'-cyclic-AMP phosphodiesterase 4A (Homo sapiens, UniProt P27815); experiment: Inhibition of human PDE4A1A using [3H]cAMP by packard topcount scintillation counting analysis
[18] = molecular target: T1, 3',5'-cyclic-AMP phosphodiesterase 4B (Rattus norvegicus, UniProt P14646)
T1 sequence (P14646 whole entry): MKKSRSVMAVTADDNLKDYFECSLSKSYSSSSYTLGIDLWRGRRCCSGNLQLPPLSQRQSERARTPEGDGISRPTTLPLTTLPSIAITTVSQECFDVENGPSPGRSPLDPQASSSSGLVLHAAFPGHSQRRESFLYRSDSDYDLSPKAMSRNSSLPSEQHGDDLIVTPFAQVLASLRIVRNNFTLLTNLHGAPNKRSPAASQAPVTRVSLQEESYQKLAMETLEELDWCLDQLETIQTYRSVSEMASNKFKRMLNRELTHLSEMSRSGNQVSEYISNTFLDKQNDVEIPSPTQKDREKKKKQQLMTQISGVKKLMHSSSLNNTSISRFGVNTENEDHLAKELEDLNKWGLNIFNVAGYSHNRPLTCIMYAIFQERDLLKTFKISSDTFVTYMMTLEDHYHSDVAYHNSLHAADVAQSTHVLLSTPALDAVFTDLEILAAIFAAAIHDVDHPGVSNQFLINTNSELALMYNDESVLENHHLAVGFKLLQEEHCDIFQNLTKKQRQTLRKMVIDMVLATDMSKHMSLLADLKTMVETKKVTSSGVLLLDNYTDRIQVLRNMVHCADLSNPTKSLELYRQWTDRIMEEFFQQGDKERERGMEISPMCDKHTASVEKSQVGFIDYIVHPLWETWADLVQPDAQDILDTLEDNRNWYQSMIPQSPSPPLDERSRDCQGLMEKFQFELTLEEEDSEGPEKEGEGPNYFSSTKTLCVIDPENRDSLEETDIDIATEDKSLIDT

Rattus norvegicus [19] = experiment: Antiinflammatory activity in nasally dosed Sprague-Dawley rat assessed as inhibition of LPS-induced bronchoalveolar lavage neutrophils measured as nebulizer concentration administered as […]; format: functional
Procedure, shortened: (§4)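 ED80 was derived from the nose-only nebulized-solution dose response in rats dosed 30 min before LPS challenge, with neutrophilia as the readout. ED80 is given as nebulizer concentration, as the matching terminal total lung concentration, and as lung deposited dose estimated from measured filter sample and terminal lung levels.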

Blood = experiment: Antiinflammatory activity in human whole blood assessed as inhibition of LPS-induced TNFalpha production after 20 hrs by ELISA; format: functional, tissue-based
[20] = Half life in rat at 1 mg/kg, it; format: ADME, organism-based; set-up: dose 1 mg/kg, route endotracheal; details: in vivo, inhaled or intranasal; procedure, shortened: as §3
[21] = molecular target: T2, 3',5'-cyclic-AMP phosphodiesterase 4B (Homo sapiens, UniProt Q07343); experiment: Inhibition of human recombinant PDE4B using [3H]cAMP by packard topcount scintillation counting analysis
[22] = molecular target: 3',5'-cyclic-AMP phosphodiesterase 4D (Homo sapiens, UniProt Q08499); experiment: Inhibition of human PDE4D using [3H]cAMP by packard topcount scintillation counting analysis
Rattus norvegicus [23] = experiment: Antiinflammatory activity in Sprague-Dawley rat assessed as inhibition of LPS-induced bronchoalveolar lavage neutrophils measured as terminal lung concentration at 0.3 mg/ml, inhalation administered as nebulized suspension treated 12 hrs before LPS; format: functional; details: in the assay text read “nebulized solution” for “nebulized suspension”; procedure, shortened: as §2
[24] = Apparent volume of distribution in dog; format: ADME, organism-based, Canis lupus familiaris; details: in vivo, read-out: Vz/F
[25] = Lipophilicity, log K of the compound; format: physicochemical; details: octanol/water
Rattus norvegicus [26] = experiment: Antiinflammatory activity in Sprague-Dawley rat assessed as inhibition of LPS-induced bronchoalveolar lavage neutrophils measured as terminal lung concentration at 0.003 mg/ml, inhalation administered as nebulized suspension; format: functional; procedure, shortened: as §1
Rattus norvegicus [27] = experiment: Antiinflammatory activity in nasally dosed Sprague-Dawley rat assessed as inhibition of LPS-induced bronchoalveolar lavage neutrophils measured as lung deposited dose administered as […]; format: functional; procedure, shortened: as §4
Rattus norvegicus [28] = experiment: Antiinflammatory activity in Sprague-Dawley rat assessed as inhibition of LPS-induced bronchoalveolar lavage neutrophils measured as terminal lung concentration at 0.01 mg/ml, inhalation administered as nebulized suspension; format: functional; procedure, shortened: as §1
[29] = Oral bioavailability in dog; format: ADME, organism-based, Canis lupus familiaris; details: in vivo
Rattus norvegicus [30] = experiment: Antiinflammatory activity in Sprague-Dawley rat assessed as inhibition of LPS-induced bronchoalveolar lavage neutrophils measured as terminal lung concentration at 0.03 mg/ml, inhalation administered as […] treated 12 hrs before LPS; format: functional; procedure, shortened: as §2
Rattus norvegicus [31] = experiment: Antiinflammatory activity in nasally dosed Sprague-Dawley rat assessed as inhibition of LPS-induced bronchoalveolar lavage neutrophils measured as lung concentration administered as […]; format: functional; procedure, shortened: as §4
[32] = Volume of distribution at steady state in dog; format: ADME, organism-based, Canis lupus familiaris; details: in vivo, read-out: Vdss
[33] = molecular target: T2, 3',5'-cyclic-AMP phosphodiesterase 4B; experiment: Inhibition of human recombinant PDE4B at high-affinity rolipram binding site
[34] = Clearance in dog; format: ADME, organism-based, Canis lupus familiaris; details: in vivo
Rattus norvegicus [35] = experiment: Antiinflammatory activity in Sprague-Dawley rat assessed as inhibition of LPS-induced bronchoalveolar lavage neutrophils measured as terminal lung concentration at 0.03 mg/ml, inhalation administered as nebulized suspension; format: functional; procedure, shortened: as §1
Rattus norvegicus [36] = experiment: Antiinflammatory activity in Sprague-Dawley rat assessed as inhibition of LPS-induced bronchoalveolar lavage neutrophils measured as terminal lung concentration at 0.1 mg/ml, inhalation administered as […] treated 12 hrs before LPS; format: functional; procedure, shortened: as §2
[37] = Half life in dog; format: ADME, organism-based, Canis lupus familiaris; details: in vivo

T2 sequence (Q07343 whole entry): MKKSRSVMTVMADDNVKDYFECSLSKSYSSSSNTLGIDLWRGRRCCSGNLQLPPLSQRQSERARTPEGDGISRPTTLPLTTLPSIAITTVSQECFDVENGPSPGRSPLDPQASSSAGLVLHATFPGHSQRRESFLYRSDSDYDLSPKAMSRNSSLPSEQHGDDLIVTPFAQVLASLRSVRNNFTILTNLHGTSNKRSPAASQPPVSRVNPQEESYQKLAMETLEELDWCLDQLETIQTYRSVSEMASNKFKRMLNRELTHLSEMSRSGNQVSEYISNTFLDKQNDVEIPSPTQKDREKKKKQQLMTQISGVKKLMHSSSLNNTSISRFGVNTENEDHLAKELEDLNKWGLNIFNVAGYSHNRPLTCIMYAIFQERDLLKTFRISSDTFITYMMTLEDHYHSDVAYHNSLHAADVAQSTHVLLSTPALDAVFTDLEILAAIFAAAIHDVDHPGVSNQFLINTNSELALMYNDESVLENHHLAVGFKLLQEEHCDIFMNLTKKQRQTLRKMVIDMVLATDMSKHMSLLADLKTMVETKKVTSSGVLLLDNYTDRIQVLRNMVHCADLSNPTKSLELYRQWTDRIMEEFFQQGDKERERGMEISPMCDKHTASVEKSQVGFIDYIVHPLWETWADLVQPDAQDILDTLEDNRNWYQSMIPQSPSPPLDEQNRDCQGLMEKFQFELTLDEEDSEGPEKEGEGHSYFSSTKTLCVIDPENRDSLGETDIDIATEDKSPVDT
Voltage-gated inwardly rectifying potassium channel KCNH2, sequence (Q12809 whole entry): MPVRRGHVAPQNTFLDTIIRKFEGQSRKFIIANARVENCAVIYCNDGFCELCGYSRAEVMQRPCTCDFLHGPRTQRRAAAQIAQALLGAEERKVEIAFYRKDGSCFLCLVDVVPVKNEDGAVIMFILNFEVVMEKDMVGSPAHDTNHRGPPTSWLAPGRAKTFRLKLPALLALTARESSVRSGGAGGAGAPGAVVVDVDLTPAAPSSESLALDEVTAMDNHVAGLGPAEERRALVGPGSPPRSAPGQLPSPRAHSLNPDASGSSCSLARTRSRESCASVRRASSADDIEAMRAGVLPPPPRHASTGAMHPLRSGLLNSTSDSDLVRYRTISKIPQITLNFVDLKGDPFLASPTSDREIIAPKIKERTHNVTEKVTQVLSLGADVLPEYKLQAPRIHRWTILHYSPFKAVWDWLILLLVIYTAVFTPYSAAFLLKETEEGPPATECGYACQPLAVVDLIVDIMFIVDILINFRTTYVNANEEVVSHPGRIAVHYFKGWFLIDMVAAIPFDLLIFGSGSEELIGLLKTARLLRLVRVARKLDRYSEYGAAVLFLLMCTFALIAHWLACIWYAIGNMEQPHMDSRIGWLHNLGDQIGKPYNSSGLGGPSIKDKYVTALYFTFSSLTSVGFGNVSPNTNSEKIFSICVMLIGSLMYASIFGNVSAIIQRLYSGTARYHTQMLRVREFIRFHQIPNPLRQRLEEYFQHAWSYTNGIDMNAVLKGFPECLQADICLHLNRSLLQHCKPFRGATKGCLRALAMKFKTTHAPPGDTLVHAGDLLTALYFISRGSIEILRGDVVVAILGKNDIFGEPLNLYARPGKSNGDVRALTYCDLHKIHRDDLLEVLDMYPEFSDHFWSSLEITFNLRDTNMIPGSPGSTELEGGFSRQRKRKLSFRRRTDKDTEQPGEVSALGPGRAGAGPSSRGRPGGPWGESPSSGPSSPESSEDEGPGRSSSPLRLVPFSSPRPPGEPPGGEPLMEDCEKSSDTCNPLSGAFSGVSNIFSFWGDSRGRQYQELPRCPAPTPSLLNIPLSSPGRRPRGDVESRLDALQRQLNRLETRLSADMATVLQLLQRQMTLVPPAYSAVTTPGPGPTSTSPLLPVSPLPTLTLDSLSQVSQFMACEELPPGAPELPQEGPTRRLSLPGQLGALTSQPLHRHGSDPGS
Cytochrome P450 2C19, sequence (P33261 whole entry): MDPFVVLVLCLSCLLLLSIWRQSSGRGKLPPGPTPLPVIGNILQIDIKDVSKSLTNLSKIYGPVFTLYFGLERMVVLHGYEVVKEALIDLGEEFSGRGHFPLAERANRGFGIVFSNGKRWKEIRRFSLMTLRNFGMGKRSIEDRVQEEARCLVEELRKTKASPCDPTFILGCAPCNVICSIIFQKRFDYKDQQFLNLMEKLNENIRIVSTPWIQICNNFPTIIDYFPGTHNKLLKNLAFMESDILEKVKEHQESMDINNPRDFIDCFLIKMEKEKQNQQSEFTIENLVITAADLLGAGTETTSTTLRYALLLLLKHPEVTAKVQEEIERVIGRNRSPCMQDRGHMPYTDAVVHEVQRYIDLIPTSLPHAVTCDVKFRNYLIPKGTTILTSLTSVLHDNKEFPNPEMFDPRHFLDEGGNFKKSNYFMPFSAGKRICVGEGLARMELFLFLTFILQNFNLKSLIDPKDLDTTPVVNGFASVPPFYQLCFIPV
3',5'-cyclic-AMP phosphodiesterase 4A, sequence (P27815 whole entry): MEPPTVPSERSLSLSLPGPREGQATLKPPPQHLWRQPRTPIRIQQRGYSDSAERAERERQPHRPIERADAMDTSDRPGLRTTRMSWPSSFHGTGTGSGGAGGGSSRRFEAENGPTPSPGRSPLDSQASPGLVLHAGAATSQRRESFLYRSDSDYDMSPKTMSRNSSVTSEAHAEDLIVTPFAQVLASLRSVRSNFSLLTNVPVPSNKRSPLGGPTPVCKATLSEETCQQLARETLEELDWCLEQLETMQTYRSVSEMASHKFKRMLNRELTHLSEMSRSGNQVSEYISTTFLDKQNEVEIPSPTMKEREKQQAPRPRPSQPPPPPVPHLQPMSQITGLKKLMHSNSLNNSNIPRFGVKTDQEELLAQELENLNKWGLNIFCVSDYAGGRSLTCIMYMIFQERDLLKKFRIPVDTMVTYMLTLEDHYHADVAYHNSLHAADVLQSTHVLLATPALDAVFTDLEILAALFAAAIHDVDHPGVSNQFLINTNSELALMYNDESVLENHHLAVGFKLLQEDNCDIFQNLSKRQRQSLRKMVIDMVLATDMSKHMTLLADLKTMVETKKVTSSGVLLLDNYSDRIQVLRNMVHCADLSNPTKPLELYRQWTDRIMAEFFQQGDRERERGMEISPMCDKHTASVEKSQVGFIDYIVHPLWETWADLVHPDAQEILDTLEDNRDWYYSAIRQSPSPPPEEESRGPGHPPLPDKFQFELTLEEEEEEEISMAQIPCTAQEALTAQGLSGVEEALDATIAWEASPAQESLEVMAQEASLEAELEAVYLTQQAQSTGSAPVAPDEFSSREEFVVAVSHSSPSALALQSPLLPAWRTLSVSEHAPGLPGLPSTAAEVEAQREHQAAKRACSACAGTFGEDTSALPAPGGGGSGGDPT
Cytochrome P450 3A4, sequence (P08684 whole entry): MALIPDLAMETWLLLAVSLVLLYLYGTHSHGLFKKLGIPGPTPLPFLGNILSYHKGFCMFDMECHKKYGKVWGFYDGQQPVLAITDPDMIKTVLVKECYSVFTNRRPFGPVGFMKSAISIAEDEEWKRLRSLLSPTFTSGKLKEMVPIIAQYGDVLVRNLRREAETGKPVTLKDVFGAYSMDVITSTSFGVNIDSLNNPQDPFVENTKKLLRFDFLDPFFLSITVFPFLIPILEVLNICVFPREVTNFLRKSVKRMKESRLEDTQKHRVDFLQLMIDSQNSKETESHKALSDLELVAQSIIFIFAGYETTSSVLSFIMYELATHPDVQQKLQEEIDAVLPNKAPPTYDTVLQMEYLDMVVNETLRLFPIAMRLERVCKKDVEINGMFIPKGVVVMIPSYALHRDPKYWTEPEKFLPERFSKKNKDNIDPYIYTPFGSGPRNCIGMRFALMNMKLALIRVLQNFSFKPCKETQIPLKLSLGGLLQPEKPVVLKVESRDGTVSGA
Cytochrome P450 2C9, sequence (P11712 whole entry): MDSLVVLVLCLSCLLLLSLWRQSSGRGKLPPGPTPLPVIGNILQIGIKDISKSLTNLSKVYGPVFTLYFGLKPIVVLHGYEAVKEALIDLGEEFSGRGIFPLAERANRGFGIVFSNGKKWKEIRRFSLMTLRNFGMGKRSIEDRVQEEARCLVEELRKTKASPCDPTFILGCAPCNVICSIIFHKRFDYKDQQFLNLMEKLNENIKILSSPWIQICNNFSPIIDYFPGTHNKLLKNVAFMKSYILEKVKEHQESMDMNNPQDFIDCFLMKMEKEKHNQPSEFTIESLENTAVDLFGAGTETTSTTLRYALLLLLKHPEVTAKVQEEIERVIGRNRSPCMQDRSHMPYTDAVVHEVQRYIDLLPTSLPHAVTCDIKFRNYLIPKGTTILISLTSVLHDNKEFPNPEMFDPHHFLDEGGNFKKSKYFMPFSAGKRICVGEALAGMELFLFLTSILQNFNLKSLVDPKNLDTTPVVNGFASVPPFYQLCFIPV
3',5'-cyclic-AMP phosphodiesterase 4D, sequence (Q08499 whole entry): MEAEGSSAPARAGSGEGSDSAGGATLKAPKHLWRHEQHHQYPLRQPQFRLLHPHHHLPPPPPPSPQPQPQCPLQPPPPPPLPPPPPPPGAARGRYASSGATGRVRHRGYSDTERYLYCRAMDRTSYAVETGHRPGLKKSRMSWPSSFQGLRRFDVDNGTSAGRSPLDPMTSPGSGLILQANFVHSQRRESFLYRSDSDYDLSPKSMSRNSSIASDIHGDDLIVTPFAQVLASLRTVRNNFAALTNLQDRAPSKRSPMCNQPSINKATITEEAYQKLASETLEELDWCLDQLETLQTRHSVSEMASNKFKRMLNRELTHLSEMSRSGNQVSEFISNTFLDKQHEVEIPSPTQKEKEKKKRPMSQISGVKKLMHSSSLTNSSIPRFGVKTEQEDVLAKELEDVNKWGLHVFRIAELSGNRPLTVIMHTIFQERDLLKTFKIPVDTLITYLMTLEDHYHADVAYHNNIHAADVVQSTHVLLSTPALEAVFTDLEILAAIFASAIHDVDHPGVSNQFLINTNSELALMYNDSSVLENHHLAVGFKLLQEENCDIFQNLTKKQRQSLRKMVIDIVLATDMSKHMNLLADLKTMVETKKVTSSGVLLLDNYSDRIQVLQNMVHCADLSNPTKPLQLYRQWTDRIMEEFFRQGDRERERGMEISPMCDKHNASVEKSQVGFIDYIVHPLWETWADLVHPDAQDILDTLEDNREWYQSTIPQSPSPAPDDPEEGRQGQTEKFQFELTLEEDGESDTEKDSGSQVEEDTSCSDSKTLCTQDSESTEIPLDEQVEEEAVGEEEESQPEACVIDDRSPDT

fraction unbound [1]: 0.1
IC50 (Cytochrome P450 2D6): > 10000 nM
solubility [2]: 250 µM (≈ 161 µg/mL)
Vd [3]: 2.6 L/kg
microsomal CLint [5]: > 150 µL/min/mg
hepatocyte CLint [9]: 120 µL/min/1e6 cells
Vz/F (Rattus norvegicus [10]): 76 L/kg
IC50 (Cytochrome P450 3A4): 501 nM
IC50 (Cytochrome P450 2C9): 251 nM
IC50 (Cytochrome P450 2C19): 6310 nM
fraction unbound [11]: 0.056
half-life [13]: 13 h
inhibition at 50 µM (CYP (isoform not stated)): 73%
clearance [14]: 69 mL/min/kg
logD [15]: 3.1
SMILES: Cc1cc(C(=O)N[C@H]2CC[C@@H](NC(=O)c3cc(F)cnc3Oc3cccc(-c4ccc(O)cc4CN4CCOCC4)c3)CC2)nn1C
inhibition (INH) (Rattus norvegicus [4]): 37%
inhibition (Rattus norvegicus [6]): Active
inhibition (Rattus norvegicus [7]): Active
IC50 [8]: 31600 nM
inhibition (Rattus norvegicus [12]): Active
IC50 (PBMC): 0.0631 nM

fraction unbound [1]: 0.23
IC50 [17]: < 10 nM
Vd [3]: 18 L/kg
IC50 [18]: 0.02 nM
microsomal CLint [5]: > 150 µL/min/mg
IC50 (Blood): 0.316 nM
half-life [20]: 8 h
IC50 [21]: 0.0251 nM
IC50 [22]: 0.02 nM
Vd/F [24]: 44 L/kg
log K [25]: 1.32
hepatocyte CLint [9]: 10 µL/min/1e6 cells
Vz/F (Rattus norvegicus [10]): 27 L/kg
bioavailability [29]: 16%
fraction unbound [11]: 0.045
Vd [32]: 26 L/kg
IC50 [33]: < 10 nM
clearance [34]: 34 mL/min/kg
half-life [13]: 7 h
clearance [14]: 44 mL/min/kg
logD [15]: 1.9
half-life [37]: 15 h
SMILES: Cc1csc(C(=O)N[C@H]2CC[C@@H](NC(=O)c3cc(F)cnc3Oc3cccc(-c4ccc(CN5C[C@@H](C)N[C@@H](C)C5)cc4CN4CCOCC4)c3)CC2)n1
Activity (Rattus norvegicus [16]): 90 nM
ED80 (Rattus norvegicus [19]): 20 µg/mL (≈ 26.5 µM)
Activity (Rattus norvegicus [23]): 57 nM
IC50 [8]: 20000 nM
Activity (Rattus norvegicus [26]): 2 nM
ED80 (Rattus norvegicus [27]): 0.2 µg/kg
Activity (Rattus norvegicus [28]): 12 nM
Activity (Rattus norvegicus [30]): 7 nM
ED80 (Rattus norvegicus [31]): 23 nM
Activity (Rattus norvegicus [35]): 30 nM
IC50 (PBMC): 0.02 nM
Activity (Rattus norvegicus [36]): 22 nM
